Measured values from paper PMC12374733 (Journal of the American Chemical Society, 2025).
Where two headings read alike, the source gives them in different places.

What was measured:
NIH-3T3 cells = test: Cell viability, colorimetric sulforhodamine B assay; type: cell-based, mouse
[1] = as above; type: cell-based, mouse; settings: mouse, NIH-3T3 cells
SH-SY5Y cells = test: Cell viability during in-cell synthesis of cinacalcet; type: cell-based, human; settings: SH-SY5Y; for IC50: Homo sapiens
Summary of the method: (§1)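 SH-SY5Y cells were pretreated with aldehyde substrate (200 μM) and sodium formate hydride source (1 mM) for 3 h, then washed with fresh media. The amine partner and Cp* iridium catalyst were added together for a further 24 h. Controls lacked one or more reaction components. Viability is expressed relative to untreated cells.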

[2] = as above; type: cell-based, human; settings: human, SH-SY5Y cells
Summary of the method: as §1

[3] = Lipophilicity, partition between octanol and PBS; type: physicochemical; settings: shake-flask

With `O=CCc1ccccc1` [1c, phenylacetaldehyde] the IC50 (NIH-3T3 cells; Mus musculus, NIH3T3, read-out: 50% inhibition concentration (IC50)) was 185 µM and the viability at 3 h, 400 µM [1] was 38%.

With `O=CCCc1cccc(C(F)(F)F)c1` [1p, 3-(3-(trifluoromethyl)phenyl)propanal] the IC50 (SH-SY5Y cells) was 175 µM and the viability at 3 h, 200 μM [2] was no less than 85%.

Compound `OCCc1ccccc1` [2c] has an IC50 (NIH-3T3 cells; NIH-3T3 cell viability) greater than 7000 µM.

`NCCc1ccccc1` [3c, phenethylamine] showed an IC50 (NIH-3T3 cells; Mus musculus, NIH3T3) greater than 7000 µM.

Work on `C[C@@H](N)c1cccc2ccccc12` [(R)-41, (R)-1-(1-naphthyl)ethylamine] yielded an IC50 (SH-SY5Y cells) of 1500 µM.

With `C[C@@H](NCCCc1cccc(C(F)(F)F)c1)c1cccc2ccccc12` [cinacalcet, reference compound] the IC50 (SH-SY5Y cells) was 16 µM.

`CC(N)c1ccc(O)cc1` (stereo not shown) [compound 10, 4-(1-aminoethyl)phenol] gave an IC50 (NIH-3T3 cells; Mus musculus, NIH3T3) greater than 8000 µM and a viability at 24 h, 1 mM [1] of no less than 84%.

In the case of [Cp*Ir(picolinamidate)Cl] [Ir1], the “partition coefficients (Log P)” value [3] is reported as 1.24, the “cell viability relative to untreated control” value (SH-SY5Y cells; 1p (200 μM), HCOONa (1 mM), (R)-41 and Ir catalyst all present, 24 h) is reported as 28% and the IC50 (NIH-3T3 cells; read-out: 50% inhibition concentration (IC50), NIH-3T3 cell viability) is reported as 62 µM.
